The values below come from PubChem BioAssay.

Experiment [1] can be described thus: Her2 expression decrease, cell viability multiplex – SKBR3 breast tumor cells, AlphaScreen, ATP viability, primary screen (AID 461;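 active = Her2 level under about 52% in both replicate screens, with viability over 70% of control, limit read from the data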;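 as to Her2 level: lower value means less Her2 protein in the cells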;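 as to viability: percent of carrier control wells set as 100% viability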). Particulars: SKBR3 Her2 protein level, 18-24 h, measured here: SKBR3 viability, ATP luminescence, at 10 µM.
Experiment [2] has as its target Receptor tyrosine-protein kinase erbB-2 (Homo sapiens) (UniProt P04626). The experiment is described as above. The following applies: 18-24 h, at 10 µM, stronger effect = lower value.
A short description of experiment [3]: reduced viability of SK-BR-3 breast cancer cells – cell-based, 24 h, human, pilot screen (AID 572).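 Also: compound exposure lasted between 18 and 24 h rather than exactly 24 h; 100% = carrier-treated control wells.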 The following applies: SK-BR-3 viability, CellTiter-Glo luminescence, at 10 µM, stronger effect = lower value. (ATP-based viability assays read luminescence as a measure of living cells.)
Experiment [4] in a line: HUVEC growth inhibition – cell-based, human, primary screen (AID 575;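 active = viability at or below 30% in both replicate assays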;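 also: 100% = median of untreated cell wells with 0.1% DMSO on each plate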). Particulars: HUVEC proliferation, CellTiter-Glo luminescence, 72 h; at 10 µM; stronger effect = lower value. In short, it runs like this:
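Test system – primary HUVEC, no more than 12 passages · Dosing – one dose, 10 µM final, 0.1% DMSO · Times – 72 h treatment at 37 °C · Measured by – ATP-based CellTiter-Glo luminescent read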

The nature of experiment [5]: H69AR cell proliferation blockers – human, duplicate replicates, primary screen (AID 580;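 active = viability at or under a set limit in both replicates, limit being median viability minus 3 SD, cut at about 48% in these data, passing the limit was not always enough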;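 also: 100% = mean luminescence of untreated wells and 0% = no signal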). Particulars: H69AR lung tumor cells viability, ATP luminescence, 72 h; at 10 µM; stronger effect = lower value.
A short description of experiment [6]: MRP1 drug-resistance reversers in H69AR cells – cell-based, doxorubicin co-treatment, pilot screen (AID 601;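 active = viability loss from added drug above about 55%, and viability with drug at most 40%, in both replicates, limit read from the data, passing the limit was not always enough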). The following applies: CellTiter-Glo, 72 h, at 10 µM; for differential viability (reversal): stronger effect = higher value.
Experiment [7] in a line: yeast transport mutant growth inhibition pilot in 384-well plates, post-Golgi transport modulator project (AID 636; in the data active = inhibition above about 31%). The following applies: absorbance 615 nm, about 18 h, stronger effect = higher value.
Experiment [8] in a line: growth suppression of yeast trafficking mutant, preliminary HTS, modulators of trafficking downstream of Golgi apparatus project, 1536-format plate, OD 615 nm (AID 637; in the data active = inhibition above about 30%). Particulars: yeast transport mutant growth, absorbance 615 nm, 18 h; stronger effect = higher value.
[9] abbreviates: H69AR cells + 2 uM doxorubicin, measured here: viability with 2 uM doxorubicin, stronger effect = lower value.
[10] abbreviates: H69AR cells, compound alone cytotoxicity.

Calls of active or inactive are those of the source.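 The calls were made as follows, unless noted: active = viability at or below 10% of carrier control in both of two separate runs; inconclusive = viability at or below 10% in only one of the two runs; inactive = the rest.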

Sequence of Receptor tyrosine-protein kinase erbB-2 (Homo sapiens) (P04626 whole entry, looked up): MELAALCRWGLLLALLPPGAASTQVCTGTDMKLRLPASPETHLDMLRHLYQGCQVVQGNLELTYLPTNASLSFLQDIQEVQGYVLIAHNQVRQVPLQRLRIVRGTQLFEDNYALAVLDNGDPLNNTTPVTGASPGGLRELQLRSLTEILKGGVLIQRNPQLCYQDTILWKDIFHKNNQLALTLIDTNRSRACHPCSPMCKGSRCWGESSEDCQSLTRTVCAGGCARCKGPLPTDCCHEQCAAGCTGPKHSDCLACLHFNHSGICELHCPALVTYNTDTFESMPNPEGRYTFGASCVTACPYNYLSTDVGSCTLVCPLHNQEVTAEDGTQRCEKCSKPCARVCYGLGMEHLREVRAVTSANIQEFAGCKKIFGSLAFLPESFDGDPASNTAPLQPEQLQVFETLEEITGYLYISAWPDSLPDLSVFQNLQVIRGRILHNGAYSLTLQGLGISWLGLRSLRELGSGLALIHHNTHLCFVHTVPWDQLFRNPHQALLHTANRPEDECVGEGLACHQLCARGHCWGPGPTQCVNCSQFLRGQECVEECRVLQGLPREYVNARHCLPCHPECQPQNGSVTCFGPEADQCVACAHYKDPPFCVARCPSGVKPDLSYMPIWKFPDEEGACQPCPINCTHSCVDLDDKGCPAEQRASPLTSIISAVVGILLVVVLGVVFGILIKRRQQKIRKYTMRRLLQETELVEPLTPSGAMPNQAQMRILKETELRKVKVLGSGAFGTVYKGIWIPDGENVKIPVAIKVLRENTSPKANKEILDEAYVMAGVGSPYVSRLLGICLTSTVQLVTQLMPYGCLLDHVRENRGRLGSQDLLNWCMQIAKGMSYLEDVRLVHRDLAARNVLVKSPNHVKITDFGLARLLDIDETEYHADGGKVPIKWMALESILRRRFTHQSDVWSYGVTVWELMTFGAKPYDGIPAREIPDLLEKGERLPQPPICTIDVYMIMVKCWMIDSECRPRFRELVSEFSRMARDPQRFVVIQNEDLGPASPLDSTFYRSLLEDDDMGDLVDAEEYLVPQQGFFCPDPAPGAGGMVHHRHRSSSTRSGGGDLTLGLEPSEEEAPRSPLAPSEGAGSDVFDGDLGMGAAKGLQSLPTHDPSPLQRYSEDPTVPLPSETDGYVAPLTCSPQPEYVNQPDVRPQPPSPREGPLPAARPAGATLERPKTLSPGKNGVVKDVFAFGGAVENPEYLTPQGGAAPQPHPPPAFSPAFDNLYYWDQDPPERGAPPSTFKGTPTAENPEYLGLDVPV

As usually defined, the viability is a read-out of living cells in per cent, often relative to untreated cells. As usually defined, the inhibition is the relative decrease from the control value, in per cent. For `CC(C)NC(=O)CSCc1ccccc1Cl`, the viability is 96% in experiment [1]; 96% (inactive) in experiment [3]; 86.8% (inactive) in experiment [4]; 94.8% (inactive) in experiment [5]; 76.8% in experiment [6] (setting [9]); 94.8% in experiment [6] (setting [10]). Further, the Her2 level in experiment [2] was 95% (inactive). Besides, in experiment [6] (H69AR cells + 2 uM doxorubicin), the differential viability (reversal) is 18% (inactive). Further, the inhibition in experiment [7] was -3.33% (inactive); in experiment [8], 0.97% (inactive).

As to `C[N+]1=C2CCCCCN2C(O)(c2ccccc2)C1` (stereo not given), the viability in experiment [1] is 97%; in experiment [3] it was 97% (inactive); in experiment [4], 101% (inactive); in experiment [5], 96.3% (inactive); in experiment [6] (setting [9]), 97.6%; in experiment [6] (setting [10]), 96.3%. Further, the Her2 level in experiment [2] was 85% (inactive). In experiment [6] (H69AR cells + 2 uM doxorubicin), the differential viability (reversal) is -1.28% (inactive). For the same compound, the inhibition was -0.79% (inactive) in experiment [7] and 1.29% (inactive) in experiment [8].

As for `COc1ccc(CCNC(=O)c2cnc3scc(C)n3c2=O)cc1OC`, the viability is 78% in experiment [1]; 78% (inactive) in experiment [3]; 90.4% (inactive) in experiment [4]; 94.8% (inactive) in experiment [5]; 92.9% in experiment [6] (setting [9]); 94.8% in experiment [6] (setting [10]). Moreover, the Her2 level in experiment [2] is 89% (inactive). The differential viability (reversal) in experiment [6] (H69AR cells + 2 uM doxorubicin) is 1.87% (inactive). The inhibition in experiment [7] is -6.27% (inactive); in experiment [8], 2% (inactive).

In the case of `CC(NC(=O)Nc1nccs1)(C(F)(F)F)C(F)(F)F`, the viability in experiment [1] is 102%; in experiment [3], 102% (inactive); in experiment [4], 103% (inactive); in experiment [5] it was 99.7% (inactive); in experiment [6] (setting [9]) it was 96.2%; in experiment [6] (setting [10]), 99.7%. The Her2 level in experiment [2] is 83.5% (inactive). For the same compound, the differential viability (reversal) in experiment [6] (H69AR cells + 2 uM doxorubicin) is 3.42% (inactive). Moreover, the figures for the inhibition in experiment [7] and in experiment [8] were -7.26% (inactive) and -6.51% (inactive), respectively.

Consider `CCN(CC)CCCn1c(=S)[nH]c2cc(Cl)ccc2c1=O`, for which the viability is 101% in experiment [1]; 101% (inactive) in experiment [3]; 106% (inactive) in experiment [4]; 97% (inactive) in experiment [5]; 90.4% in experiment [6] (setting [9]); 97% in experiment [6] (setting [10]). Besides, the Her2 level in experiment [2] is 96% (inactive). Further, in experiment [6] (H69AR cells + 2 uM doxorubicin), the differential viability (reversal) was 6.63% (inactive). Besides, the inhibition is -6.27% (inactive) in experiment [7] and 1.8% (inactive) in experiment [8].

Turning to `CN1CCc2nc(SCC(=O)Nc3ccc(F)cc3)c(C#N)cc2C1`, the viability was 90.5% in experiment [1]; 90.5% (inactive) in experiment [3]; 94.2% (inactive) in experiment [4]; 97% (inactive) in experiment [5]; 101% in experiment [6] (setting [9]); 97% in experiment [6] (setting [10]). In experiment [2], the Her2 level was 91.5% (inactive). Moreover, in experiment [6] (H69AR cells + 2 uM doxorubicin), the differential viability (reversal) is -4.23% (inactive). For the same compound, the inhibition in experiment [7] was -5.33% (inactive); in experiment [8], 4.1% (inactive).

As to `COc1ccc(-c2nc(C#N)c(NCCCN(C)C)o2)cc1OC`, the viability in experiment [1] is 95%; in experiment [3] it was 95% (inactive); in experiment [4], 102% (inactive); in experiment [5], 96.2% (inactive); in experiment [6] (setting [9]), 93.1%; in experiment [6] (setting [10]), 96.2%. For the same compound, the Her2 level in experiment [2] was 111% (inactive). For the same compound, the differential viability (reversal) in experiment [6] (H69AR cells + 2 uM doxorubicin) was 3.08% (inactive). Also, the inhibition in experiment [7] is -0.26% (inactive); in experiment [8], -5% (inactive).

With `O=S(=O)(NCC(c1cccnc1)N1CCN(c2ccccc2)CC1)c1cc(F)ccc1F` (stereo not given), the viability in experiment [1] is 98.5%; in experiment [3], 98.5% (inactive); in experiment [4], 81.5% (inactive); in experiment [5] it was 86.4% (inactive); in experiment [6] (setting [9]), 94.7%; in experiment [6] (setting [10]), 86.4%. For the same compound, the Her2 level in experiment [2] is 87% (inactive). In addition, the differential viability (reversal) in experiment [6] (H69AR cells + 2 uM doxorubicin) was -8.3% (inactive). Further, the inhibition in experiment [7] is 5.19% (inactive); in experiment [8], 92% (active).

Turning to `Cc1ccccc1NC(=O)c1c(F)c(F)c(F)c(F)c1F`, the viability in experiment [1] was 90.5%; in experiment [3], 90.5% (inactive); in experiment [4], 103% (inactive); in experiment [5], 88.9% (inactive); in experiment [6] (setting [9]) it was 86%; in experiment [6] (setting [10]), 88.9%. For the same compound, the Her2 level in experiment [2] was 98% (inactive). For the same compound, the differential viability (reversal) in experiment [6] (H69AR cells + 2 uM doxorubicin) is 2.94% (inactive). Further, the inhibition in experiment [7] was -5.13% (inactive); in experiment [8], 4.1% (inactive).

Turning to `CCOc1cc2[nH]c(=O)n(CCCCC(=O)N3CCCCCC3)c(=O)c2cc1OCC`, the viability in experiment [1] is 90%; in experiment [3], 90% (inactive); in experiment [4] it was 91.6% (inactive); in experiment [5], 76.8% (inactive); in experiment [6] (setting [9]), 74.4%; in experiment [6] (setting [10]) it was 76.8%. In experiment [2], the Her2 level was 87.5% (inactive). In experiment [6] (H69AR cells + 2 uM doxorubicin), the differential viability (reversal) is 2.38% (inactive). For the same compound, the figures for the inhibition in experiment [7] and in experiment [8] were -3.29% (inactive) and -0.36% (inactive), respectively.

On to `CCCn1c2ccccc2c2nnc(SCC(=O)OCC)nc21`, for which the viability is 95% in experiment [1]; 95% (inactive) in experiment [3]; 88.8% (inactive) in experiment [4]; 91.2% (inactive) in experiment [5]; 80.2% in experiment [6] (setting [9]); 91.2% in experiment [6] (setting [10]). In addition, the Her2 level in experiment [2] was 78.5% (inactive). Moreover, the differential viability (reversal) in experiment [6] (H69AR cells + 2 uM doxorubicin) was 11% (inactive). For the same compound, the inhibition in experiment [7] was -0.66% (inactive); in experiment [8] it was 3.64% (inactive).

For `COc1ccc2cnn(-c3ccccc3)c(=O)c2c1OC`, the viability in experiment [1] is 98%; in experiment [3], 98% (inactive); in experiment [4], 126% (inactive); in experiment [5], 103% (inactive); in experiment [6] (setting [9]), 84.6%; in experiment [6] (setting [10]), 103%. The Her2 level in experiment [2] is 91% (inactive). Further, the differential viability (reversal) in experiment [6] (H69AR cells + 2 uM doxorubicin) is 18.2% (inactive). In addition, the inhibition is -1.71% (inactive) in experiment [7] and 1.64% (inactive) in experiment [8].

Consider `Nn1c(SCC(=O)Nc2ccc(Oc3ccccc3)cc2)nnc1C1CC1`, for which the viability in experiment [1] is 98.5%; in experiment [3], 98.5% (inactive); in experiment [4], 69.1% (inactive); in experiment [5], 75.7% (inactive); in experiment [6] (setting [9]) it was 85.4%; in experiment [6] (setting [10]) it was 75.7%. Moreover, in experiment [2], the Her2 level was 100% (inactive). In addition, the differential viability (reversal) in experiment [6] (H69AR cells + 2 uM doxorubicin) was -9.75% (inactive). In addition, the inhibition in experiment [7] is -5.6% (inactive); in experiment [8], -12.1% (inactive).

Regarding `CC(=O)N1CCN(c2ccc(S(=O)(=O)N3CCCCC3)cn2)CC1`, the viability in experiment [1] was 97%; in experiment [3], 97% (inactive); in experiment [4], 101% (inactive); in experiment [5], 88.6% (inactive); in experiment [6] (setting [9]) it was 84.6%; in experiment [6] (setting [10]) it was 88.6%. Moreover, the Her2 level in experiment [2] is 89.5% (inactive). In addition, the differential viability (reversal) in experiment [6] (H69AR cells + 2 uM doxorubicin) was 3.99% (inactive). Also, the inhibition is -0.39% (inactive) in experiment [7] and -0.16% (inactive) in experiment [8].
